Key:
L1210 [1] = test: In Vitro inhibition of L1210 Murine Leukemia Cells by the compound at a dose of 100 uM; type: functional; conditions: Mus musculus
[2] = test system: Trypanosoma brucei brucei; test: In vitro anti trypanosomal activity against Trypanosomal 110 (EATRO)strain; type: functional, organism-based
[3] = test system: Trypanosoma brucei rhodesiense; test: In Vitro inhibition of Trypanosomal 243 (KETRI)strain by the compound at a dose of 100 uM; type: functional
L1210 [4] = test: In vitro Anti Neoplastic Activity against L1210 murine leukemia Cell lines; type: functional, cell-based; conditions: Mus musculus
Summary of the method: (§1)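 SRB growth assay. Cell lines were grown as monolayers in RPMI-1640 with 5% FCS, 5% NuSerum IV, 20 mM HEPES and 2 mM glutamine, and seeded at 400–1200 cells/well. They attached for 15–18 h before drug. Ten concentrations over 5 logs were tested, with final DMSO ≤0.25%. Exposure was 72 h at 37 °C. Cells were TCA-fixed, stained with sulforhodamine B and read at OD 570 nm. IC50 is 50% growth inhibition.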

[5] = test system: Trypanosoma brucei rhodesiense; test: In vitro anti trypanosomal activity against Trypanosomal 243 As 10e-3 (KETRI)strain; type: functional, organism-based
[6] = test system: Trypanosoma brucei rhodesiense; test: In vitro anti trypanosomal activity against Trypanosomal 243 (KETRI)strain; type: functional, organism-based
[7] = test system: Trypanosoma brucei rhodesiense; test: In vitro anti trypanosomal activity against Trypanosomal 269 (KETRI)strain; type: functional, organism-based
HT-29 [8] = test: In vitro anti Neoplastic Activity in Human Colon adenocarcinoma HT-29 Cell lines; type: functional, cell-based; summary of the method: as §1
A549 [9] = test: In vitro anti Neoplastic Activity against Human non small cell lung carcinoma A549 Cell lines; type: functional, cell-based; summary of the method: as §1
MCF7 [10] = test: In vitro anti Neoplastic Activity against Human Breast adenocarcinoma MCF-7 Cell lines; type: functional, cell-based; summary of the method: as §1
[11] = test system: Trypanosoma brucei brucei; test: In Vitro inhibition of Trypanosomal 110 (EATRO)strain by the compound at a dose of 100 uM; type: functional
MCF7 [12] = test: In vitro anti Neoplastic Activity against Adriamycin resistant Human Breast adenocarcinoma MCF7-Adr Cell lines; type: functional, cell-based; summary of the method: as §1
A121 [13] = test: In vitro anti Neoplastic Activity against Human ovarian carcinoma A121 Cell lines; type: functional, cell-based; summary of the method: as §1
MCF7 [14] = test: In vitro Anti Neoplastic Activity against Human Breast adenocarcinoma MCF-7 Cell lines; type: functional, cell-based; summary of the method: as §1
[15] = test system: Trypanosoma brucei brucei; test: In vitro antitrypanosomal activity against Trypanosomal 110 (EATRO)strain at a dose of 100 uM; type: functional
A121 [16] = test: In vitro Antineoplastic Activity against Human ovarian carcinoma A121 Cell lines; type: functional, cell-based
HT-29 [17] = test: In vitro Antineoplastic Activity in Human Colon adenocarcinoma HT-29 Cell lines; type: functional, cell-based; summary of the method: as §1
[18] = test system: Trypanosoma brucei rhodesiense; test: In vitro antitrypanosomal activity against Trypanosomal 243 (KETRI)strain at a dose of 100 uM; type: functional
MCF7 [19] = test: In vitro Anti Neoplastic Activity against Adriamycin resistant Human Breast adenocarcinoma MCF7-Adr Cell lines; type: functional, cell-based; summary of the method: as §1
A549 [20] = test: In vitro Antineoplastic Activity against Human non small cell lung carcinoma A549 Cell lines; type: functional, cell-based
A121 [21] = test: In vitro Anti Neoplastic Activity against Human ovarian carcinoma A121 Cell lines; type: functional, cell-based; summary of the method: as §1
A549 [22] = test: In vitro Anti Neoplastic Activity against Human non small cell lung carcinoma A549 Cell lines; type: functional, cell-based; summary of the method: as §1
HT-29 [23] = test: In vitro Anti Neoplastic Activity in Human Colon adenocarcinoma HT-29 Cell lines; type: functional, cell-based; summary of the method: as §1

| IC50 [2] [µM] | IC50 (L1210 [4]) [µM] | IC50 [5] [nM] | IC50 [6] [µM] | IC50 [7] [µM] | IC50 (MCF7 [14]) [µM] | IC50 (MCF7 [19]) [µM] | SMILES | inhibition at 100 µM (L1210 [1]) [%] | inhibition at 100 µM [3] [%] | further results |
| --- | --- | --- | --- | --- | --- | --- | --- | --- | --- | --- |
| 14 | > 600 | – | – | – | – | – | CN(Cc1ccccc1CN)C[C@H]1OC(n2cnc3c(N)ncnc32)[C@H](O)[C@@H]1O (some centres undefined) | 41 | 42 | – |
| 4.5 | – | 2000 | 3.8 | 19 | – | – | CN(C/C=C\CN)C[C@H]1O[C@@H](n2cnc3c(N)nc(N)nc32)[C@H](O)[C@@H]1O | – | – | – |
| – | > 600 | – | – | – | – | – | CN(Cc1ccc(CN)cc1)C[C@H]1OC(n2cnc3c(N)ncnc32)[C@H](O)[C@@H]1O (some centres undefined) | 21 | 23 | IC50 (HT-29 [8]): > 100 µM; IC50 (A549 [9]): > 100 µM; IC50 (MCF7 [10]): > 100 µM; inhibition at 100 µM [11]: 21%; IC50 (MCF7 [12]): > 100 µM; IC50 (A121 [13]): > 100 µM |
| – | > 600 | – | – | – | > 100 | > 100 | CNC[C@H]1OC(n2cnc3c(N)ncnc32)[C@H](O)[C@@H]1O (some centres undefined) | – | – | inhibition at 100 µM [15]: 44%; IC50 (A121 [16]): > 100 µM; IC50 (HT-29 [17]): > 100 µM; inhibition at 100 µM [18]: 26%; IC50 (A549 [20]): > 100 µM |
| 1.8 | – | 2900 | 4.6 | 3.8 | > 100 | > 100 | CC(=O)OCC(CN(C)C/C=C\CN)OC(COC(C)=O)n1cnc2c(N)ncnc21 (centres undefined) | – | – | IC50 (A121 [21]): > 100 µM; IC50 (A549 [22]): > 100 µM; IC50 (HT-29 [23]): > 100 µM |
